Read-outs that look alike come from different tables or passages of the source.
Assays:
[1] = assay type: in vivo, human; details: single 50 mg ECT; for half-life: human, plasma, oral, 50 mg, Mean t½ (SD)
How it was run: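 Randomized two-way crossover on day 1 of cycles 1 and 2. Fasted arm: ~10 h overnight fast. Fed arm: high-fat meal (54 g fat, 1036 calories) ~30 min predose, ≥75 % eaten. Tablet taken with 240 mL water, then no food for 4 h. Non-compartmental parameters. Ratio 90 % CIs from ANOVA on log data (patient random effect).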

[2] = dose range of 5–200 mg/day; earlier trials, no reference given; cited from earlier work
[3] = acidic pH / acidic solution; cited from earlier work
advanced solid tumors = assay: Tumor response by RECIST version 1.1; assay type: in vivo, human
How it was run: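 RECIST 1.1 response assessed at baseline, end of cycles 2, 4 and 6, then every 3 cycles (9 weeks) until progression. Oral dosing 40 mg twice daily on days 3–9 of cycles 1–2 (escalation to 50 mg allowed in cycle 2). Afterwards, 40 or 50 mg twice daily on days 1–7 of 21-day cycles.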

[4] = Safety: drug-related adverse events graded by NCI-CTCAE version 3.0; assay type: in vivo, human
How it was run: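 Adverse events monitored throughout and graded by NCI-CTCAE v3.0, alongside regular hematology, clinical chemistry, vital signs and ECOG status. Single oral dose on day 1 of cycles 1–2. Then 40 mg twice daily on days 3–9 (50 mg allowed in cycle 2), followed by 14-day rest. Afterwards, 40 or 50 mg twice daily on days 1–7 of 21-day cycles.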

[5] = cited from earlier work
[6] = 24 patients, during the first two cycles
[7] = N = 24, all alisertib treatments

COc1cc(Nc2ncc3c(n2)-c2ccc(Cl)cc2C(c2c(F)cccc2OC)=NC3)ccc1C(=O)O [Alisertib]
half-life ([1]; fasted state, n = 11): 1000 min | half-life ([1]; fed state, n = 14): 894 min | AUCtlast geometric mean ratio, fed versus fasted (90 % CI) [1]: 1.04 (0.80–1.34) | Cmax geometric mean ratio, fed versus fasted (90 % CI) [1]: 0.84 (0.66–1.06) | Decrease in geometric mean Cmax after high-fat meal compared with fasted [1]: 16% | AUCinf geometric mean ratio, fed versus fasted (90 % CI) ([1]; n = 11): 0.94 (0.68–1.32) | AUCinf geometric mean ratio, fed versus fasted (90 % CI) ([1]; n = 11, listed as alisertib): 0.94 | Geometric mean Cmax under fed conditions as % of that under fasted conditions ([1]; 90 % CI 66–106): 84% | Geometric mean AUCinf under fed conditions as % of that under fasted conditions ([1]; 90 % CI 68–132 %): 94% | Pharmacokinetics, dose linearity [2]: linear | Solubility [3]: reduced | Patients with best response of stable disease (advanced solid tumors; 24 patients evaluable, alisertib 40 to 50 mg twice daily): 50% | Patients with stable disease lasting more than 3 months (advanced solid tumors; of 12 patients with stable disease): seven | Discontinuation of treatment due to AEs ([4]; 24 patients): No patient discontinued treatment due to AEs | Patients reporting at least one drug-related AE ([4]; 24 patients): 96% | Patients with AEs considered serious and related to alisertib ([4]; 24 patients): 13% | Patients with drug-related grade 3/4 leukopenia ([4]; 24 patients): 38% | Patients with drug-related grade 3/4 neutropenia ([4]; 24 patients): 50% | Patients with drug-related grade 3/4 thrombocytopenia ([4]; 24 patients): 21% | Patients with drug-related grade 3 or higher AEs ([4]; 24 patients): 67% | Patients with drug-related alopecia ([4]; 24 patients, any grade): 50% | Patients with drug-related diarrhea ([4]; 24 patients, any grade): 25% | Patients with drug-related fatigue ([4]; 24 patients, any grade): 21% | Patients with drug-related nausea ([4]; 24 patients, any grade): 21% | Serious related grade 3/4 febrile neutropenia [4, 6]: 2 n | Serious related grade 3 neutropenia [4, 6]: 1 n | Drug-related AST increased, all grades [4, 7]: 3 (13) n (%) | Drug-related AST increased, grade ≥3 [4, 7]: 0 n (%) | Drug-related alopecia, all grades [4, 7]: 12 (50) n (%) | Drug-related alopecia, grade ≥3 [4, 7]: 0 n (%) | Drug-related anemia, all grades [4, 7]: 7 (29) n (%) | Drug-related anemia, grade ≥3 [4, 7]: 3 (13) n (%) | Drug-related anorexia, all grades [4, 7]: 4 (17) n (%) | Drug-related anorexia, grade ≥3 [4, 7]: 0 n (%) | Drug-related diarrhea, all grades [4, 7]: 6 (25) n (%) | Drug-related diarrhea, grade ≥3 [4, 7]: 1 (4) n (%) | Drug-related fatigue, all grades [4, 7]: 5 (21) n (%) | Drug-related fatigue, grade ≥3 [4, 7]: 1 (4) n (%) | Drug-related febrile neutropenia, all grades [4, 7]: 2 (8) n (%) | Drug-related febrile neutropenia, grade ≥3 [4, 7]: 2 (8) n (%) | Drug-related leukopenia, all grades [4, 7]: 13 (54) n (%) | Drug-related leukopenia, grade ≥3 [4, 7]: 9 (38) n (%) | Drug-related nausea, all grades [4, 7]: 5 (21) n (%) | Drug-related nausea, grade ≥3 [4, 7]: 0 n (%) | Drug-related neutropenia, all grades [4, 7]: 17 (71) n (%) | Drug-related neutropenia, grade ≥3 [4, 7]: 12 (50) n (%) | Drug-related stomatitis, all grades [4, 7]: 4 (17) n (%) | Drug-related stomatitis, grade ≥3 [4, 7]: 0 n (%) | Drug-related thrombocytopenia, all grades [4, 7]: 7 (29) n (%) | Drug-related thrombocytopenia, grade ≥3 [4, 7]: 5 (21) n (%)

CS(=O)(=O)CCNCc1ccc(-c2ccc3ncnc(Nc4ccc(OCc5cccc(F)c5)c(Cl)c4)c3c2)o1 [Lapatinib]
AUC increase when administered with food ([5]; low-fat meal): approximately three

Cc1nc(Nc2ncc(C(=O)Nc3c(C)cccc3Cl)s2)cc(N2CCN(CCO)CC2)n1 [dasatinib]
Increase in the mean AUC after a high-fat meal ([5]; 100 mg dose following a high-fat meal (30 min)): 14%

C#Cc1cccc(Nc2ncnc3cc(OCCOC)c(OCCOC)cc23)c1 [erlotinib]
Change of systemic exposure under fed compared with fasted conditions ([5]; single-dose crossover study): approximately doubled

COc1cc2ncnc(Nc3ccc(F)c(Cl)c3)c2cc1OCCCN1CCOCC1 [gefitinib]
Effect of food on systemic exposure [5]: unaffected by food

Source: article PMC4767718 (Drugs in R&D, 2015)
